Data: ChEMBL document CHEMBL1641521, “Design, synthesis and antimycobacterial activities of 1-methyl-2-alkenyl-4(1H)-quinolones” (Bioorg Med Chem, 2011)
≈ marks a conversion by molar mass, not a printed value.

Legend:
[1] = tested on: Mycolicibacterium smegmatis; assay: Antimycobacterial activity against Mycobacterium smegmatis ATCC 19420 after 72 hrs by broth microtiter dilution method; type: functional; conditions: ATCC 19420, 72 h
Summary of the method: (§1)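 Twofold serial dilution in cation-adjusted Mueller–Hinton broth, final 128–0.25 mg/L, compounds first dissolved in DMSO. Strains grown on Columbia blood agar with 7% defibrinated horse blood; inoculum 5 x 10^5 cfu/mL from 0.5 McFarland suspension in 0.9% NaCl. Three runs in duplicate.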

[2] = Cytotoxicity against human MRC5 cells assessed as metabolic active cells at 100 uM after 72 hrs by XTT assay relative to control; type: ADME, cell-based; conditions: read-out: Activity
Summary of the method: (§2)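 MRC-5 human diploid embryonic lung cells seeded at 5 × 10^4 cells/well, grown 24 h, then exposed 72 h at 37 °C, 5% CO2 to compound. Ethanol stocks were diluted with buffer or water; 0.1% ethanol served as solvent control. XTT added, 4 h further, absorbance 490 nm minus 655 nm reference. Viability given as % of solvent control; triplicate on two plates, n = 6, mean ± SEM.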

[3] = Cytotoxicity against human MRC5 cells assessed as metabolic active cells at 30 uM after 72 hrs by XTT assay relative to control; type: ADME, cell-based; conditions: read-out: Activity; summary of the method: as §2
[4] = Selectivity index, ratio of IC50 for human MRC5 cells to MIC for Mycobacterium smegmatis ATCC 19420; type: functional
[5] = tested on: Mycolicibacterium fortuitum; assay: Antimycobacterial activity against Mycobacterium fortuitum ATCC 6841 after 72 hrs by broth microtiter dilution method; type: functional; conditions: ATCC 6841, 72 h; summary of the method: as §1
Mycolicibacterium phlei = assay: Antimycobacterial activity against Mycobacterium phlei ATCC 19249 after 72 hrs by broth microtiter dilution method; type: functional; conditions: ATCC 19249, 72 h; summary of the method: as §1

Row | MIC [1] | MIC [5] | MIC (Mycolicibacterium phlei) | Structure (SMILES) | viability at 72 h, 100 µM [2] | viability at 72 h, 30 µM [3] | Selectivity Index [4]
1 | 5.9 µM (≈ 2 µg/mL) | – | – | CCCCCCCC/C=C\CCCc1cc(=O)c2ccccc2n1C | 32% | 76.3% | –
2 | 5.9 µM (≈ 2 µg/mL) | – | – | CC/C=C\CCCCCCCCCc1cc(=O)c2ccccc2n1C | 95.4% | 95.3% | > 20
3 | 2.7 µM (≈ 0.992 µg/mL) | – | – | CCCCCCCCC/C=C\CCCCc1cc(=O)c2ccccc2n1C | 0.8% | 46.6% | –
4 | 26.9 µM (≈ 8 µg/mL) | 8 µg/mL (≈ 26.9 µM) | 8 µg/mL (≈ 26.9 µM) | CCCC/C=C\CCCCc1cc(=O)c2ccccc2n1C | 83.5% | 96.8% | –
5 | 2.8 µM (≈ 0.99 µg/mL) | 1 µg/mL (≈ 2.83 µM) | 1 µg/mL (≈ 2.83 µM) | CCCCCCCCCC/C=C\CCc1cc(=O)c2ccccc2n1C | 4.9% | 55.1% | –
6 | 6.2 µM (≈ 2.02 µg/mL) | – | – | CCCCCCCC/C=C\CCc1cc(=O)c2ccccc2n1C | 85.6% | 88.3% | > 20
7 | 12.9 µM (≈ 4.02 µg/mL) | – | – | CCCCC/C=C\CCCCc1cc(=O)c2ccccc2n1C | 88.5% | 94.9% | –
8 | 53.9 µM (≈ 16 µg/mL) | – | – | CCCCCC/C=C\CCc1cc(=O)c2ccccc2n1C | 47.9% | 73.8% | –
9 | 3.1 µM (≈ 1.01 µg/mL) | – | – | CCCCCC/C=C\CCCCc1cc(=O)c2ccccc2n1C | 81.2% | 94.7% | > 20
10 | 5.9 µM (≈ 2 µg/mL) | – | – | CCCCCCCCC/C=C\CCc1cc(=O)c2ccccc2n1C | 82.1% | 89.7% | > 20
11 | 39.1 µM (≈ 16 µg/mL) | – | – | CCCCCCCC/C=C\CCCCCCCCc1cc(=O)c2ccccc2n1C | 25.5% | 84.4% | –
12 | 151 µM (≈ 64.1 µg/mL) | – | – | CCCCCCCCC/C=C\CCCCCCCCc1cc(=O)c2ccccc2n1C | 19.9% | 95.9% | –
13 | 293 µM (≈ 128 µg/mL) | – | – | CCCCCCCCCC/C=C\CCCCCCCCc1cc(=O)c2ccccc2n1C | 91.5% | 98.9% | –
14 | 20.3 µM (≈ 8.03 µg/mL) | – | – | CCCCCCCC/C=C\CCCCCCCc1cc(=O)c2ccccc2n1C | 0.4% | 53.4% | –
15 | 5.1 µM (≈ 2.01 µg/mL) | 4 µg/mL (≈ 10.2 µM) | 8 µg/mL (≈ 20.3 µM) | CCCCC/C=C\C/C=C\CCCCCCCc1cc(=O)c2ccccc2n1C | 0.4% | 44.2% | –
16 | 188 µM (≈ 64.1 µg/mL) | – | – | CCCCCCCCCCCCCc1cc(=O)c2ccccc2n1C | 69.6% | 102% | –
17 | 347 µM (≈ 128 µg/mL) | – | – | CCCCCCCCCCCCCCCc1cc(=O)c2ccccc2n1C | 57.9% | 79.8% | –
18 | > 322 µM | – | – | CCCCCCCCCCCCCCCCCc1cc(=O)c2ccccc2n1C | 95.2% | 100% | –
19 | 14.9 µM (≈ 4.01 µg/mL) | – | – | CCCCCC/C=C/c1cc(=O)c2ccccc2n1C | 76.5% | 96.8% | –
20 | 62.7 µM (≈ 16 µg/mL) | – | – | CCCCC/C=C/c1cc(=O)c2ccccc2n1C | 77.2% | 86.2% | –
21 | 182 µM (≈ 64.1 µg/mL) | – | – | CCCCCCCCCC/C=C/C=C/c1cc(=O)c2ccccc2n1C | 32.5% | 73.8% | –
22 | 10.9 µM (≈ 3.98 µg/mL) | 2 µg/mL (≈ 5.47 µM) | 4 µg/mL (≈ 10.9 µM) | CCCCCCCCCCC/C=C/C=C/c1cc(=O)c2ccccc2n1C | 18.5% | 50.7% | –
23 | – | 8 µg/mL (≈ 39.2 µM) | 4 µg/mL (≈ 19.6 µM) | CC[C@@H](CO)NCCN[C@@H](CC)CO [ETHAMBUTOL] | – | – | –
24 | 5.9 µM (≈ 2 µg/mL) | 2 µg/mL (≈ 5.89 µM) | 2 µg/mL (≈ 5.89 µM) | CCCCC/C=C\CCCCCCc1cc(=O)c2ccccc2n1C [EVOCARPINE] | 87.6% | 94% | –
25 | – | 1 µg/mL (≈ 7.29 µM) | 4 µg/mL (≈ 29.2 µM) | NNC(=O)c1ccncc1 [ISONIAZID] | – | – | –
